Publication PMC3742633 (Molecular cancer therapeutics, 2013)

Experiments:
[1] = system: Jurkat T cell leukemia cells; experiment: Annexin V / propidium iodide flow cytometry; format: cell-based, human; details: 20 μM, five hours
Jurkat and H522 cells [2] = experiment: Intracellular ATP bioluminescence assay; format: cell-based, human; details: three hours exposure, Jurkat and H522
Outline: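 After plating at 1×10^5 cells/well (24 h, 37°C, 5% CO2) and 3 h test compound exposure, adherent cells were washed with cold PBS, lysed in passive lysis buffer and scraped. One freeze (−80°C)/thaw (37°C) cycle, cleared at 4°C. ATP read by firefly luciferase/D-luciferin luminescence at 560 nm against an ATP standard curve, as nmol/mg BCA protein.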

Jurkat or H522 cells = experiment: 2-[1-14C]-deoxy-D-glucose uptake; format: cell-based, human; details: three hours exposure, Jurkat and H522
Outline: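 Jurkat or H522 cells in RPMI 1640 + 10% FCS + 50 μg/ml gentamycin at 100,000/ml, treated immediately with DMSO vehicle or test compound for 3 h. Washed in glucose-free RPMI, 30 min with inhibitor, then 1 h with 14C-2-deoxyglucose (0.1 μCi/μl stock). Ice-cold washes, 0.5% SDS lysis, scintillation counting; counts normalized to BCA protein.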

[3] = system: H522 human lung adenocarcinoma cells; experiment: Cell viability, trypan blue exclusion; format: cell-based; details: NCI-H522, 48 h, read-out: IC50 cytotoxic effects (viability)
Jurkat and H522 cells [4] = experiment: F26BP measurement in cells; format: cell-based, human; details: three hours exposure
Outline: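 Cells plated at 1×10^5/well, 24 h in RPMI or DMEM (5% CO2, 37°C), then exposed to test compound for 3 h. Cells triturated, washed twice in PBS, dissolved in […] NaOH. F26BP measured by coupled enzyme reaction and normalized to BCA protein. Triplicate or quadruplicate; unpaired two-tailed t-test.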

[5] = Pharmacokinetic profile after IV administration; format: in vivo, female C57Bl/6 mice; details: plasma
Outline: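 Test compound was given IV to female C57Bl/6 mice, with 8 time points and 3 animals per time point. Plasma was extracted with acetonitrile and analysed by LC-MS/MS on a polar reverse-phase column with a 0.5% formic acid acetonitrile/water mobile phase. Tmax, Cmax, volume of distribution, half-life, clearance, AUCs and MRT were calculated from the concentration–time data.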

[6] = system: Jurkat T cell leukemia cells; details: previous studies; cited from earlier work
[7] = target: recombinant human PFKFB3 protein (Homo sapiens, UniProt Q16875); experiment: Recombinant PFKFB3 kinase assay; format: biochemical
[8] = system: Jurkat T cell leukemia cells; experiment: Cell viability, trypan blue exclusion; format: cell-based; details: Homo sapiens, 48 h, read-out: IC50 cytotoxic effects (viability)
[9] = female, C57Bl/6, mouse, iv, 5 mg/kg

recombinant human PFKFB3 protein, sequence (Q16875 whole entry): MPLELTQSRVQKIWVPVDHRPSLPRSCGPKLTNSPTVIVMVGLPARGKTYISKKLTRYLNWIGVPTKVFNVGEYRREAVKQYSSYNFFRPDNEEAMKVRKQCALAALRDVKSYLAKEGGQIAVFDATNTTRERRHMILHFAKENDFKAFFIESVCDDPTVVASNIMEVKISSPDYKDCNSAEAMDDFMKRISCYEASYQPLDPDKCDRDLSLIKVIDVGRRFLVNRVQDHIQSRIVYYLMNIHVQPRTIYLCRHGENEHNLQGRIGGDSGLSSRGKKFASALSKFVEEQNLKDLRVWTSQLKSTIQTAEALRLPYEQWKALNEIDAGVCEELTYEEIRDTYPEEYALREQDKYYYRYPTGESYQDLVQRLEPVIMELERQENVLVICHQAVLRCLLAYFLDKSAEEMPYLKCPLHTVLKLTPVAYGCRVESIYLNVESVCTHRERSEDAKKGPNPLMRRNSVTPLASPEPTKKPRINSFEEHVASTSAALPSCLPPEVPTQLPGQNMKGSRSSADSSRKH

AUC0-inf ([5]; IV, C57Bl/6 mice): 36 ng/h/mL
Cmax [5, 9]: 113 ng/mL
clearance [5, 9]: 2310 mL/min/kg
half-life [5, 9]: 18 min
IC50 [7]: 22.9 µM
Structure (SMILES): O=C(C=Cc1cccnc1)c1ccncc1 [3PO, 3-(3-pyridinyl)-1-(4-pyridinyl)-2-propen-1-one, reference compound]
cells undergoing early apoptosis (Annexin V+/PI−) [1]: increased
effect on intracellular ATP (Jurkat and H522 cells [2]): reduced
effect on glucose uptake (14C-2DG) (Jurkat or H522 cells): reduced
IC50 [3]: 5.57 µM
effect on F26BP (Jurkat and H522 cells [4]): reduced
concentrations that caused cell death [6]: > 10 µM
IC50 [8]: 7.2 µM
